As usually defined, the IC50 is the concentration at which inhibition is half-maximal. Read a low IC50 as greater potency in that assay. As usually defined, the inhibition is the drop in the measured response relative to a control, in per cent.

Here are results for six molecules from ChEMBL document CHEMBL2375232, “4-Amino-2-arylamino-5-indoloyl/cinnamoythiazoles, analogs of topsentin-class of marine alkaloids, induce apoptosis in HeLa cells” (Eur J Med Chem, 2013).

Activity calls are given as the source filed them. No cut-off for these calls is given here.

In experiment [1] the test system is HeLa. As to the kind of experiment: Cell cycle arrest in human HeLa cells assessed as accumulation at S phase after 24 hrs by flow cytometry analysis (reference value: 4.5 +/- 0.2%). In kind it is functional. On the technique in general: Flow cytometry measures light scatter and fluorescence of single cells or particles in a stream.
In experiment [2] the test system is HeLa. As to the kind of experiment: Cell cycle arrest in human HeLa cells assessed as accumulation at G2/M phase after 24 hrs by flow cytometry analysis (reference value: 13.2 +/- 0.48%). In kind it is functional.
In experiment [3] the test system is HeLa. As to the kind of experiment: Cell cycle arrest in human HeLa cells assessed as accumulation at G0/G1 phase after 24 hrs by flow cytometry analysis (reference value: 80.7 +/- 0.47%). The class given is functional.
In experiment [4] the test system is HeLa. As to the kind of experiment: Cell cycle arrest in human HeLa cells assessed as accumulation at sub-G0 phase after 24 hrs by flow cytometry analysis (reference value: 1.2 +/- 0.29%). The class given is functional.
The subject of experiment [5] is HeLa. In words: Induction of apoptosis in human HeLa cells assessed as nuclear condensation using DAPI staining at IC50 after 48 hrs by fluorescence microscopic analysis. The class given is functional, cell-based. Summed up: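 They were PBS-washed, stained with DAPI (1 µg/mL in methanol) for 10 min at 37 °C and imaged by fluorescence microscopy. Condensed chromatin or fragmented nuclei scored as apoptotic; three independent experiments.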

Experiment [6] relates to HeLa. As to the kind of experiment: Induction of apoptosis in human HeLa cells using acridine orange/ethidium bromide staining at IC50 after 48 hrs by fluorescence microscopic analysis. The class given is functional, cell-based. Summed up: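 HeLa cells seeded at 75000/well in 24-well plates, treated at IC50 for 48 h, PBS-washed and stained with acridine orange/ethidium bromide mixture (each 100 µg/mL) for 30 min at 37 °C. Apoptotic morphology assessed by fluorescence microscopy; three independent experiments in duplicate.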

In experiment [7] the test system is HeLa. In words: Cytotoxicity against human HeLa cells after 48 hrs by alamar blue assay. The class given is functional, cell-based. The procedure, abridged:
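Alamar blue (resazurin) viability assay. HeLa cells seeded at 5000 cells/well, treated 24 h later with a range of concentrations for 48 h. Alamar blue (0.2 mg/mL) was then added for 2–4 h and absorbance read at 570 and 595 nm. Survival is percent of untreated control; IC50 taken from the concentration–response curves; three experiments in triplicate.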
In general terms: The colour change of resazurin is a common sign of viable cells or microbes.

The subject of experiment [8] is HeLa. As to the kind of experiment: Induction of apoptosis in human HeLa cells assessed as activation of caspase 8 after 48 hrs by fluorescence assay relative to control. The class given is functional. The procedure, abridged: (§1)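 Fluorogenic substrate assay. 1×10⁶ HeLa cells treated 48 h, lysed in Tris/phosphate buffer pH 7.5 with 1% Triton X-100. Lysate incubated 1 h at 37 °C in PIPES assay buffer pH 7.2 (DTT, EDTA, CHAPS, sucrose) with Ac-DEVD-AFC (caspase 3), Ac-IETD-AFC (caspase 8) or Ac-LEHD-AFC (caspase 9). AFC read at excitation 400 nm, emission 480–520 nm; fold RFU over untreated control; mean ± SD of three experiments.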

Experiment [9] concerns HeLa. As to the kind of experiment: Inhibition of TNFalpha-induced NFkappaB activation (unknown origin) expressed in human HeLa cells at IC50 treated 24 hrs before TNFalpha challenge measured after 5 hrs by luciferase reporter gene assay. In kind it is cell-based.
For experiment [10], the system named is HeLa. In words: Induction of apoptosis in human HeLa cells assessed as activation of caspase 9 after 48 hrs by fluorescence assay relative to control. In kind it is functional. The procedure, abridged: as §1
The test system of experiment [11] is HeLa. In words: Induction of apoptosis in human HeLa cells assessed as activation of caspase 3 after 48 hrs by fluorescence assay relative to control. In kind it is functional. The procedure, abridged: as §1
The subject of experiment [12] is HeLa. As to the kind of experiment: Induction of apoptosis in human HeLa cells assessed as loss of mitochondrial membrane potential using JC-1 staining after 48 hrs by fluorescence microscopic analysis. The class given is functional, cell-based. Summed up:
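Treated cells (48 h, 24-well plates) were given JC-1 diluted in medium and incubated 10 min at 37 °C (or 15 min at RT), washed twice in PBS and viewed by fluorescence microscopy. Orange/red fluorescence marks intact membrane potential; green marks its loss. Confirmed in three independent experiments.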

Experiment [13] concerns HeLa. As to the kind of experiment: Cell cycle arrest in human HeLa cells assessed as accumulation at G2/M phase after 48 hrs by flow cytometry analysis (reference value: 16.6 +/- 0.16%). The class given is functional.
Experiment [14] relates to HeLa. As to the kind of experiment: Cell cycle arrest in human HeLa cells assessed as accumulation at S phase after 48 hrs by flow cytometry analysis (reference value: 7.2 +/- 0.77%). In kind it is functional.
Experiment [15] has as its system HeLa. In words: Cell cycle arrest in human HeLa cells assessed as accumulation at G0/G1 phase after 48 hrs by flow cytometry analysis (reference value: 73.1 +/- 1.02%). The class given is functional.
Experiment [16] concerns HeLa. In words: Cell cycle arrest in human HeLa cells assessed as accumulation at sub-G0 phase after 48 hrs by flow cytometry analysis (reference value: 2.3 +/- 0.37%). The class given is functional.

For `COc1ccc(Nc2nc(Nc3ccc(Cl)cc3)c(C(=O)c3c[nH]c4ccccc34)s2)cc1`, the Activity in the experiment with HeLa [1] is given as 10.19%; in the experiment with HeLa [2] it was 17.51%; in the experiment with HeLa [3], 59.13%; in the experiment on HeLa [4] it was 13.17%; in the experiment with HeLa [13], 9.78%; with HeLa [14], 7.69%. Moreover, the figures for the Activity in the experiment with HeLa [15] and with HeLa [16] were 38.53% and 42.37%, respectively. Moreover, the outcome in the experiment on HeLa [5], with HeLa [6] and in the experiment with HeLa [12] was Active. The IC50 in the experiment on HeLa [7] was determined as 20 µM. Besides, the “fold change (FC)” value in the experiment with HeLa [8] is on record as 1.54; in the experiment with HeLa [10] it was 4.4; in the experiment with HeLa [11] it was 2.4. The inhibition with HeLa [9] worked out at 72%.
Regarding `Nc1nc(Nc2ccc(Cl)cc2)sc1C(=O)c1c[nH]c2ccccc12`, the Activity in the experiment with HeLa [1] came out at 8.12%; in the experiment on HeLa [2] it was 11.8%; in the experiment with HeLa [3], 56.34%; with HeLa [4] it was 23.74%; in the experiment with HeLa [13], 21.56%; with HeLa [14] it was 8.95%. The Activity is 13.75% in the experiment with HeLa [15] and 55.33% in the experiment on HeLa [16]. For the same molecule, the outcome with HeLa [5], in the experiment with HeLa [6] and in the experiment with HeLa [12] was Active. Besides, half-maximal inhibition in the experiment with HeLa [7] (IC50) was put at 45 µM. The “fold change (FC)” value worked out at 0.96 in the experiment with HeLa [8], 2.5 in the experiment with HeLa [10] and 2.5 in the experiment on HeLa [11]. Moreover, the inhibition in the experiment on HeLa [9] was found to be 80%.
With `COc1cc(/C=C/C(=O)CC(=O)/C=C/c2ccc(O)c(OC)c2)ccc1O` [CURCUMIN], the “fold change (FC)” value in the experiment on HeLa [8] is 1.4; in the experiment with HeLa [10], 1.7; in the experiment on HeLa [11] it was 2.1. In the experiment with HeLa [9], this molecule gave an inhibition of 79%. The result in the experiment with HeLa [12] was Active.
With `COc1cc(/C=C/C(=O)c2sc(Nc3ccc(Cl)cc3)nc2N)ccc1O`, the Activity in the experiment with HeLa [1] is on record as 4.4%; in the experiment on HeLa [2], 27.2%; in the experiment with HeLa [3] it was 64.7%; in the experiment with HeLa [4], 3.4%; in the experiment with HeLa [13], 28.2%; in the experiment with HeLa [14] it was 14.2%. The Activity is 38% in the experiment on HeLa [15] and 16.7% with HeLa [16]. Besides, the outcome in the experiment with HeLa [5], in the experiment with HeLa [6] and in the experiment on HeLa [12] was Active. This molecule also came in with an IC50 with HeLa [7] of 60 µM. Also, the results for the “fold change (FC)” value in the experiment with HeLa [8], in the experiment with HeLa [10] and in the experiment on HeLa [11] were 0.9, 2.3 and 1.5, respectively. The molecule further returned an inhibition with HeLa [9] of 87%.
Take `COc1ccc(Nc2nc(N)c(C(=O)c3c[nH]c4ccccc34)s2)cc1`: the Activity in the experiment with HeLa [1] was 4.2%; with HeLa [2], 35.3%; in the experiment with HeLa [3], 43.2%; in the experiment with HeLa [4], 16.7%; in the experiment with HeLa [13], 12.5%; in the experiment on HeLa [14], 7.8%. For the same molecule, the Activity in the experiment with HeLa [15] amounted to 24%; in the experiment on HeLa [16], 49%. Further, the result in the experiment with HeLa [5], in the experiment with HeLa [6] and with HeLa [12] was Active. This molecule came in with an IC50 in the experiment with HeLa [7] of 1 µM. Also, the “fold change (FC)” value is recorded as 1.1 in the experiment with HeLa [8], 1.6 with HeLa [10] and 2.8 with HeLa [11]. In the experiment on HeLa [9], this molecule registered an inhibition of 34%.
On to `COc1ccc(/C=C/C(=O)c2sc(Nc3ccc(Cl)cc3)nc2N)cc1O`, for which the Activity with HeLa [1] was 6.8%; in the experiment on HeLa [2] it was 51.4%; in the experiment with HeLa [3] it was 15.37%; in the experiment with HeLa [4] it was 25.8%; in the experiment with HeLa [13], 35.8%; in the experiment with HeLa [14], 9%. Further, the values for the Activity with HeLa [15] and with HeLa [16] were 15% and 35%, respectively. The outcome with HeLa [5], with HeLa [6] and in the experiment on HeLa [12] was Active. The molecule also showed an IC50 in the experiment with HeLa [7] of 30 µM. Also, the entries for the “fold change (FC)” value with HeLa [8], with HeLa [10] and in the experiment on HeLa [11] were 1.2, 2.6 and 2.2, respectively. This molecule gave an inhibition with HeLa [9] of 56%.
